SENP7 inh: inhibitors of human SENP7 protease; Q9BQF6; recombinant SENP7, Z-RLRGG-aminoluciferin luminescence, 40 min; inhibition, % at 5 µM; actives 1.5% (n = 330,000);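 active = inhibition above about 50% at the single test dose, limit read from the data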
Target sequence (Q9BQF6 706-1050 limits assumed): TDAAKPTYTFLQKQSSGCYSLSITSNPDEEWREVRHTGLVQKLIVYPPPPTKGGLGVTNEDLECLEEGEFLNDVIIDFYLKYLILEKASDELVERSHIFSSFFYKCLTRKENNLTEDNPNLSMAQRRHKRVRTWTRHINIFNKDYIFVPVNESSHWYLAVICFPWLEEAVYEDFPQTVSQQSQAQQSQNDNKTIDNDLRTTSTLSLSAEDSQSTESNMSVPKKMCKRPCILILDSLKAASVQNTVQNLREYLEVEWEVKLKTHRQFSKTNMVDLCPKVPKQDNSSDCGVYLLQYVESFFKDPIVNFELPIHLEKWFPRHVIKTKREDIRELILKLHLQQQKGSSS
SENP1 FRET inh: inhibitors of human SENP1 SUMO protease catalytic domain | Q9P0U3 | recombinant SENP1 catalytic domain, CyPet-SUMO1-YPet FRET cleavage | inhibition, % at 10 µM | actives 0.21% (n = 360,000) | AID 624204;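 active = inhibition at least 30% at 10 µM, raw YFP signal under a set limit, fluorescence ratio 0.5 to 1.5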
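Compound: 10 µM single point, 0.5% DMSO; Test system: hSENP1 catalytic domain, recombinant; Timing: 50 min reaction at room temperature; Technique: FRET, CFP and YFP emission; Control set: no-enzyme wells low, DMSO-plus-enzyme wells high control.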
SENP8 block-1: SENP8 (human) protease inhibition; inhibition, % at 20 µM; Q96LD8; recombinant SENP8, Nedd8 substrate fluorescence; actives 0.64% (n = 360,000); in the data active = inhibition mostly above about 40%, no sharp cut-off; inactive = mostly below about 27%
Platelet DG rel: modulates dense granule release in human platelets; human platelet-rich plasma, SFLLRN dense granule ATP release, luminescence; inhibition, %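 (compounds screened at 7.5 µM in platelet-rich plasma)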; actives 0.22% (n = 300,000);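 active = mean replicate score, as percent of positive control, at or above 50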
SENP8 block-2: blocks the human protease SENP8. purified SENP8, Z-RLRGG-aminoluciferin cleavage, luminescence. inhibition, % at 10 µM. actives 1.2% (n = 330,000); in the data active = inhibition above about 50%
SENP6 block: SENP6 protease inhibition. Q9GZR1. Recombinant SENP6 catalytic domain, aminoluciferin luminescence. inhibition, % at 10 µM. actives 1.8% (n = 330,000). AID 2599;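 active = inhibition above about 50% at the single tested dose, limit read from the data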
SENP8 conf: human SENP8 inhibition, confirmed | AID 488912 | shares compounds with SENP7 inh | Recombinant SENP8, Z-RLRGG-aminoluciferin luminescence, 60 min | actives 40% (n = 6,200) | inhibition, % at 12.5 µM;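 active = mean inhibition across replicates above about 50%, limit read from the data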
SENP6 confirm: human SENP6 inhibition, confirmed. shares compounds with SENP7 inh. recombinant SENP6, Z-RLRGG-aminoluciferin luminescence. inhibition, % at 12.5 µM. actives 58% (n = 6,200). AID 488915
SENP7 conf: human SENP7 inhibition, confirmed; AID 488917; actives 69% (n = 6,200); inhibition, % at 12.5 µM; recombinant SENP7, Z-RLRGG-aminoluciferin luminescence, 40 min; shares compounds with SENP7 inh
Casp3 select: inhibits human caspase-3 in SENP selectivity test | shares compounds with SENP7 inh | purified caspase-3, Z-DEVD-aminoluciferin luminescence, 60 min | inhibition, % at 12.5 µM | actives 60% (n = 6,200);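 active = mean inhibition above about 50%, limit read from the data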
Target sequence (P42574 28-227 limits assumed): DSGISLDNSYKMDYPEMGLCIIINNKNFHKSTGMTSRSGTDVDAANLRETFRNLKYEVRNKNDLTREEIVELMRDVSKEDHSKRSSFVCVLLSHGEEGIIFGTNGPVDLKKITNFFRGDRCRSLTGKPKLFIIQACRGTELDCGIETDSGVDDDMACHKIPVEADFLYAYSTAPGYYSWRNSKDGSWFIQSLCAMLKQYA
Luc interf: interferes with luciferase luminescence in SENP counter-screen; shares compounds with SENP7 inh; Pre-incubated SENP8/Z-RLRGG-aminoluciferin, luciferase luminescence interference; inhibition, % at 12.5 µM; actives 39% (n = 6,200); AID 488919;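 active = mean inhibition above about 50% when retested at one dose, limit read from the data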
Large screens that a line does not name were inactive (follow-up assays come after a bar, where shown). Shown are actives, neighbours in structure and some others; about 2.6% of the full set was active somewhere.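 The calls were made as follows, unless noted: active = mean inhibition above about 50% in the one-dose retest (limit read from the data); inactive = the rest.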

COCC(C)N1C(=O)Cc2c1nc(N)c1c(N)nc(N3CCN(c4ccccc4F)CC3)c(C#N)c21 (stereo unspecified)	SENP6 block 74.7 | SENP8 conf inactive | SENP6 confirm inactive | SENP7 conf inactive | Casp3 select inactive | Luc interf inactive
Brc1cccc(C=Nc2cccc3ncccc23)c1	none
N/C(=N\OC(=O)/C=C/c1ccc(Br)cc1)c1ccccn1	SENP7 inh 52.9, SENP6 block 57.2 | SENP8 conf inactive | SENP6 confirm inactive | SENP7 conf inactive | Casp3 select inactive | Luc interf inactive
CCCc1[nH]n(-c2ccc([N+](=O)[O-])cc2)c(=O)c1C=NCCCn1ccnc1	none
O=C(NC1(O)C(=O)c2ccccc2C1=O)c1ccc(C(F)(F)F)cc1	SENP7 inh 79.9, SENP8 block-1 81.0, SENP8 block-2 67.3, SENP6 block 73.8 | SENP8 conf 79.2 | SENP6 confirm 90.6 | SENP7 conf 83.5 | Casp3 select inactive | Luc interf inactive
O=C(Nc1ccc(Cl)cc1Cl)C1=Cc2ccccc2OC1	SENP7 inh 50.9 | SENP8 conf inactive | SENP6 confirm inactive | SENP7 conf inactive | Casp3 select inactive | Luc interf inactive
COc1ccc(CN2CCCCC2C(=O)Nc2ccc(OC)c(OC)c2)cc1OC (stereo unspecified)	none
O=[N+]([O-])c1ccc(N/N=C/c2ccccc2O)cc1	SENP8 block-2 58, SENP6 block 70 | SENP8 conf inactive | SENP6 confirm inactive | SENP7 conf 83 | Casp3 select inactive | Luc interf inactive
Cc1ccc2nc(-c3cccnc3SCC(=O)N3c4ccccc4CC3C)[nH]c2c1 (stereo unspecified)	SENP6 block 55 | SENP8 conf inactive | SENP6 confirm inactive | SENP7 conf 70 | Casp3 select inactive | Luc interf inactive
CCc1ccccc1NC(=O)Nc1cccc(F)c1	none
Cc1ccc(S(=O)(=O)N2CCN(C(=O)COC(=O)CSc3ccccc3)CC2)c(C)c1	none
CCOC(=O)c1cnc2c(N=Nc3ccccc3)c(N)nn2c1N	SENP7 inh 70 | SENP8 conf inactive | SENP6 confirm inactive | SENP7 conf inactive | Casp3 select inactive | Luc interf inactive
COc1ccc(NC(=O)COc2ccc3c(C)cc(=O)oc3c2)cc1S(=O)(=O)N1CCCCC1	none
CC(=O)c1ccc(Nc2nc(C(N)COCc3ccccc3)cs2)cc1 (stereo unspecified)	none (no result: SENP7 inh, Platelet DG rel, SENP8 block-2, SENP6 block)
c1ccc(COc2cncc(-c3cccnc3)c2)cc1	none (no result: Platelet DG rel)
COC(=O)c1cnc(SCC(=O)c2ccccc2)n1C	SENP7 inh 79, SENP8 block-2 71, SENP6 block 83 | SENP8 conf 79 | SENP6 confirm 77 | SENP7 conf 93 | Casp3 select 92 | Luc interf 80
COc1cc(/C=C(\C#N)c2nc3ccccc3[nH]2)ccc1OC(=O)c1ccco1	SENP7 inh 73, SENP8 block-2 83, SENP6 block 75 | SENP8 conf 66 | SENP6 confirm 67 | SENP7 conf 99 | Casp3 select 86 | Luc interf inactive
C[C@H]1CN([C@@H](C)CO)C(=O)CCCn2cc(nn2)CO[C@@H]1CN(C)S(C)(=O)=O	none (no result: SENP7 inh, Platelet DG rel, SENP8 block-2, SENP6 block)
O=C(Nc1ccc(-c2nc3cc(Cl)ccc3o2)cc1)C1CCCO1 (stereo unspecified)	SENP7 inh 70 | SENP8 conf inactive | SENP6 confirm inactive | SENP7 conf inactive | Casp3 select inactive | Luc interf inactive
Oc1ccccc1-c1cc(-c2ccc3c(c2)OCCO3)n[nH]1	SENP8 block-2 94.6, SENP6 block 97.3 | SENP8 conf 97.3 | SENP6 confirm 99.1 | SENP7 conf 102.6 | Casp3 select 91.7 | Luc interf 68.3
CC(C)(C)N1CC(C(=O)Nc2ccc(C(N)=O)cc2)CC1=O (stereo unspecified)	none (no result: SENP7 inh, Platelet DG rel, SENP8 block-2, SENP6 block)
Cc1nc(SCCC(=O)O)c2cc(-c3ccccc3)sc2n1	SENP7 inh 59.8, SENP8 block-2 71.5, SENP6 block 71.5 | SENP8 conf inactive | SENP6 confirm 76.5 | SENP7 conf inactive | Casp3 select 82.2 | Luc interf inactive
CCOc1cc(C2NN=C(c3ccccc3)S2)ccc1OCc1ccccc1Cl (stereo unspecified)	SENP6 block 66 | SENP8 conf 53 | SENP6 confirm inactive | SENP7 conf 84 | Casp3 select 69 | Luc interf 58
O=c1nc(N/N=C/C=C/c2ccccc2)cn[nH]1	SENP7 inh 52.6 | SENP8 conf inactive | SENP6 confirm inactive | SENP7 conf inactive | Casp3 select inactive | Luc interf inactive
CCn1c(CSc2nc3ccccc3n2C)nc2ccccc21	none
CC(=O)c1sc(-c2ccccc2)nc1C	none
COc1ccc(-c2cc(-c3ccc(OC)c(OC)c3)n[nH]2)c(O)c1	SENP7 inh 96.4, SENP8 block-2 93.3, SENP6 block 94.2 | SENP8 conf 97.1 | SENP6 confirm 97.6 | SENP7 conf 102.2 | Casp3 select 86.3 | Luc interf 95.0
O=C(O)c1cccc2c(/C=N/Nc3ccccn3)c[nH]c12	SENP7 inh 90, SENP8 block-2 88, SENP6 block 90 | SENP8 conf 65 | SENP6 confirm 92 | SENP7 conf 93 | Casp3 select 93 | Luc interf inactive
CC(Sc1ncnc2sc(-c3ccccc3)cc12)C(=O)NCC1CCCO1 (stereo unspecified)	none
COc1ccc(/C=C/c2nc(-c3ccccc3O)n[nH]2)cc1OC	SENP6 block 67.1 | SENP8 conf 65.4 | SENP6 confirm 62.9 | SENP7 conf 85.2 | Casp3 select inactive | Luc interf inactive
CCOC(=O)c1sc(NC(=O)c2ccc3ncsc3c2)nc1C	SENP7 inh 59.2 | SENP8 conf inactive | SENP6 confirm inactive | SENP7 conf inactive | Casp3 select inactive | Luc interf inactive
CN1CCN(/N=C/c2ccc(-c3ccccc3)cc2)CC1	SENP7 inh 83, SENP8 block-2 79 | SENP8 conf 82 | SENP6 confirm 86 | SENP7 conf 98 | Casp3 select 90 | Luc interf 50
CC(=O)Nc1cccc(NC(=O)CSc2nc3c(=O)n(C)c(=O)n(C)c3n2C)c1	none

Screening results as filed in PubChem.
